According to ChEMBL document CHEMBL4732138, “Evaluation of the Structure-Activity Relationship of Microtubule-Targeting 1,2,4-Triazolo[1,5-a]pyrimidines Identifies New Candidates for Neurodegenerative Tauopathies” (J Med Chem, 2021):

Assays:
Tubulin (Homo sapiens) [1] = target: T1, Tubulin (Homo sapiens) (UniProt P68371+Q9H4B7+P0DPH7+P68366+Q13509+Q71U36+P04350+Q3ZCM7+P07437+P68363+Q9BQE3+Q6PEY2+Q13885+Q9BVA1+Q9BUF5); test: Stabilization of microtubules in human QBI293 cells assessed as fold change in acetylated tubulin levels at 1 uM after 4 hrs by ELISA relative to cevipabulin; assay type: cell-based
Tubulin (Homo sapiens) [2] = target: T1, Tubulin (Homo sapiens); test: Stabilization of microtubules in human QBI293 cells assessed as fold change in acetylated tubulin levels at 10 uM after 4 hrs by ELISA relative to cevipabulin; assay type: cell-based
Tubulin (Homo sapiens) [3] = target: T1, Tubulin (Homo sapiens); test: Stabilization of microtubules in human QBI293 cells assessed as fold change in acetylated tubulin levels at 10 uM after 4 hrs by ELISA relative to DMSO; assay type: cell-based
How it was run: (§1)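 QBI293 cells were grown in DMEM with 10% FBS, 2 mM L-glutamine and penicillin/streptomycin, then plated at 6 × 10^5 cells/well and left overnight. Medium was replaced with fresh medium holding vehicle (DMSO) or compound, and cells were incubated 4 h. Whole-cell extract supernatants were protein-normalized by BCA assay. AcTub and α-tubulin were quantified by ELISA against standard curves. Values are fold-change over DMSO, analysed by one-way ANOVA.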

Tubulin (Homo sapiens) [4] = target: T1, Tubulin (Homo sapiens); test: Stabilization of microtubules in human QBI293 cells assessed as fold change in alpha tubulin levels at 1 uM after 4 hrs by ELISA relative to DMSO; assay type: cell-based; how it was run: as §1
Tubulin (Homo sapiens) [5] = target: T1, Tubulin (Homo sapiens); test: Stabilization of microtubules in human QBI293 cells assessed as fold change in acetylated tubulin levels at 1 uM after 4 hrs by ELISA relative to DMSO; assay type: cell-based; how it was run: as §1
Tubulin (Homo sapiens) [6] = target: T1, Tubulin (Homo sapiens); test: Stabilization of microtubules in human QBI293 cells assessed as fold change in alpha tubulin levels at 10 uM after 4 hrs by ELISA relative to DMSO; assay type: cell-based; how it was run: as §1
[7] = n-octanol-water distribution coefficient, log D of the compound at pH 7.4 by shake flask method; assay type: physicochemical
How it was run: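 Distribution coefficient between n-octanol and water at pH 7.4, measured by shake-flask method.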

Tubulin (Homo sapiens) [8] = target: T1, Tubulin (Homo sapiens); test: Stabilization of microtubules in human QBI293 cells assessed as decrease in alpha-tubulin levels at 1 to 10 uM after 4 hrs by ELISA relative to control; assay type: cell-based; set-up: scale not given: the % may be the effect or the level left; settings: dose 1-10 µM
How it was run: (§2)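 QBI293 cells are grown in DMEM with 10% FBS, 2 mM L-glutamine and penicillin/streptomycin, plated at 6 × 10^5 cells/well and incubated overnight. […] Acetyl- and total α-tubulin in whole-cell extract supernatants are measured by ELISA against standard curves, with protein by BCA. Values are fold-change over DMSO; AcTub is also given relative to 100 nM cevipabulin positive control. Significance is by one-way ANOVA.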

Tubulin (Homo sapiens) [9] = target: T1, Tubulin (Homo sapiens); test: Stabilization of microtubules in human QBI293 cells assessed as decrease in alpha-tubulin levels at 10 uM after 4 hrs by ELISA relative to control; assay type: cell-based; set-up: scale not given: the % may be the effect or the level left
How it was run: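 QBI293 cells grown in DMEM with 10% FBS, 2 mM L-glutamine and penicillin/streptomycin, plated at 6 × 10^5 cells/well and left overnight. […] Whole-cell extract supernatants protein-normalised by BCA. Total α-tubulin measured by ELISA against standard curves, reported as fold-change over DMSO-treated cells; one-way ANOVA.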

Tubulin (Homo sapiens) [10] = target: T1, Tubulin (Homo sapiens); test: Stabilization of microtubules in human QBI293 cells assessed as increase in acetylated tubulin levels after 4 hrs by ELISA; assay type: cell-based; how it was run: as §2
[11] = Ratio of drug concentration in brain to plasma in CD-1 mouse at 2.5 mg/kg, ip administered as single cassette dosing and measured after 1 hr; assay type: ADME, organism-based; settings: read-out: BPR
How it was run: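 Groups of three female CD-1 mice, 2–3 months old, cassette-dosed i.p. with 2–3 compounds at the same time, each at 2.5 mg/kg in DMSO. Euthanised 1 h after dosing. Brain hemispheres homogenised in 10 mM ammonium acetate pH 5.7 (50% w/v). Plasma from blood collected in EDTA and centrifuged 4,500 × g, 10 min, 4 °C. Compound levels measured in both; brain/plasma ratio reported.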

[12] = n-octanol/water, read-out: logD

SMILES	fold change (FC) (Tubulin (Homo sapiens) [1])	fold change (FC) (Tubulin (Homo sapiens) [2])	fold change (FC) (Tubulin (Homo sapiens) [3])	fold change (FC) (Tubulin (Homo sapiens) [4])	fold change (FC) (Tubulin (Homo sapiens) [5])	fold change (FC) (Tubulin (Homo sapiens) [6])	logD [7, 12]	Activity (Tubulin (Homo sapiens) [8])	Activity (Tubulin (Homo sapiens) [9])	Activity (Tubulin (Homo sapiens) [10])	Kp at 1 h [11]	logD ([7]; octanol/water)
CO[C@H]1C[C@H]2CC[C@@H](C1)N2c1c(-c2c(F)cc(C#N)cc2F)c(Cl)nc2ncnn12	0.64	1.06	4.32	0.99	2.61	1	2.74					
CSc1cc(F)c(-c2c(Cl)nc3ncnn3c2N[C@@H](C)C(F)(F)F)c(F)c1	0.27	0.35	2.23	0.88	1.75	0.56		> 15%				
C[C@H](Nc1c(-c2c(F)cc(OCCCO)cc2F)c(Cl)nc2ncnn12)C(F)(F)F								> 15%				
CC(C)[C@H](Nc1c(-c2c(F)cc(F)cc2F)c(Cl)nc2ncnn12)C(F)(F)F									39%			
C[C@H](Nc1c(-c2c(F)cc(O)cc2F)c(Cl)nc2ncnn12)C(F)(F)F	0.23	0.77	4.11	0.84	1.22	0.57		> 15%				
CO[C@H]1C[C@H]2CC[C@@H](C1)N2c1c(-c2c(F)cc(F)cc2F)c(Cl)nc2ncnn12	0.54	1.11	7.43	1.12	3.65	1.38	3.38			Dose-dependent effect		
C[C@H](Nc1c(-c2c(F)cc(Cl)cc2F)c(Cl)nc2ncnn12)C(F)(F)F	0.31	0.7	4.28	0.93	1.88	0.81		> 15%				
CC(C)[C@@H](C)Nc1c(-c2ccc(C#N)cc2F)c(Cl)nc2ncnn12 (stereo in doubt; 67)							2.9					
COc1cc(F)c(-c2c(Cl)nc3ncnn3c2N[C@@H](C)C(F)(F)F)c(F)c1	0.64	0.42	2.07	0.72	3.16	0.51		> 15%				
N#Cc1cc(F)c(-c2c(Cl)nc3ncnn3c2N2CCCCCC2)c(F)c1	1.04	1.82	11.2	0.98	6.4	0.99	2.12				0.7	
CC(Cc1c(-c2c(F)cc(F)cc2F)c(Cl)nc2ncnn12)C(F)(F)F (configuration not stated)	0.53	0.53	2.29	1.03	2.3	0.78			22%			
CC(C)[C@@H](C)Nc1c(-c2ccccc2F)c(Cl)nc2ncnn12	0.2	0.43	2.1	1	0.95	1.04	2.95					
C[C@H](Nc1c(-c2ccc(F)c(F)c2F)c(Cl)nc2ncnn12)C(F)(F)F	0.12	0.34	4.28	1.11	1.5	0.88				Dose-dependent effect		
CC(C)[C@@H](C)Nc1c(-c2c(F)cc(C#N)cc2F)c(Cl)nc2ncnn12	0.62	0.69	4.28	0.93	3.8	0.94	2.47				0.7	
C[C@H](Nc1c(-c2c(F)cccc2F)c(Cl)nc2ncnn12)C(F)(F)F	0.16	0.39	5.28	1.06	2.2	1.02				Dose-dependent effect		
CC(Nc1c(-c2c(F)cc(F)cc2F)c(Cl)nc2ncnn12)C(F)F (configuration not stated)	0.3	0.35	1.82	1.19	1.28	1.17				Dose-dependent effect		
CC(C)[C@@H](C)Nc1c(-c2c(F)cccc2F)c(Cl)nc2ncnn12	0.96	1.07	4.88	1	4.36	0.96	3.16					
Cc1cc(F)c(-c2c(Cl)nc3ncnn3c2N[C@@H](C)C(F)(F)F)c(F)c1	0.28	0.48	2.73	0.99	1.62	0.78		> 15%				
CC(CF)Nc1c(-c2c(F)cc(F)cc2F)c(Cl)nc2ncnn12 (configuration not stated)	0.3	0.35	1.5	0.92	1.32	1.09				Dose-dependent effect		
C[C@H](Nc1c(-c2ccccc2F)c(Cl)nc2ncnn12)C(F)(F)F	0.13	0.26	3.56	1.09	1.73	1.05				Dose-dependent effect		
CC(C)[C@@H](C)Nc1c(-c2ccc(C#N)cc2F)c(Cl)nc2ncnn12 (stereo in doubt; 68)												2.67
N#Cc1ccc(-c2c(Cl)nc3ncnn3c2N2CCCCCC2)c(F)c1	0.55	0.97	12.6	1.04	7.17	0.99	3.15					
C[C@H](Nc1c(-c2cc(F)cc(F)c2)c(Cl)nc2ncnn12)C(F)(F)F	0.12	0.3	3.97	1.12	1.52	1.12				Dose-dependent effect		
C[C@H](Nc1c(-c2ccccc2)c(Cl)nc2ncnn12)C(F)(F)F	0.12	0.3	2.07	1.09	1.11	1.03				Dose-dependent effect		
CC(C)CNc1c(-c2c(F)cc(F)cc2F)c(Cl)nc2ncnn12	0.38	0.53	2.28	1.3	1.63	0.99				Dose-dependent effect		
C[C@@H](Nc1c(-c2ccc(C#N)cc2F)c(Cl)nc2ncnn12)C(C)(C)C	0.71	1.24	7.67	0.86	4.41	0.93	2.86					
C[C@H](Nc1c(-c2ccc(F)cc2F)c(Cl)nc2ncnn12)C(F)(F)F	0.13	0.27	3.19	0.99	1.54	0.86				Dose-dependent effect		
C[C@H](Nc1c(-c2cc(F)ccc2F)c(Cl)nc2ncnn12)C(F)(F)F	0.07	0.22	4.1	1.05	1.4	0.9				Dose-dependent effect		
C[C@H](Nc1c(-c2c(F)cc(C#N)cc2F)c(Cl)nc2ncnn12)C(F)(F)F	0.27	0.51	3.56	0.94	1.9	0.95				Dose-dependent effect		
